IC50 data for 22 compounds are collected here from ChEMBL document CHEMBL1126645, “Nonsymmetrical bipiperidyls as inhibitors of vesicular acetylcholine storage” (J Med Chem, 1993).

In this test the target is T1, Vesicular acetylcholine transporter (Torpedo californica, UniProt P81721).
T1 sequence (P81721 whole entry): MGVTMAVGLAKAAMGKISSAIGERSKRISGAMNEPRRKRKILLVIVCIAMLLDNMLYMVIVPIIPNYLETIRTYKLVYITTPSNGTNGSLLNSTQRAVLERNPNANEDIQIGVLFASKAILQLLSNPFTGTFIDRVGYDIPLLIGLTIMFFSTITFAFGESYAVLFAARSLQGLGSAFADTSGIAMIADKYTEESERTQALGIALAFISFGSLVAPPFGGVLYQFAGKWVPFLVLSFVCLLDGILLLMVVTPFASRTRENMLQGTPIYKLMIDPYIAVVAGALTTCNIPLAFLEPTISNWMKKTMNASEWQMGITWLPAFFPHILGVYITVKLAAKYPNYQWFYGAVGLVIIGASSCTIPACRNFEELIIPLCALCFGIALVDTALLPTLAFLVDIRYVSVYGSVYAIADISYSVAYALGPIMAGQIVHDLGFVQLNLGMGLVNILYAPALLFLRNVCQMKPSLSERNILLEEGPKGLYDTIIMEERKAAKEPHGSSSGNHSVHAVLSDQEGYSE
Kind of test: Inhibition of [3H]- vesamicol binding to synaptic vesicles preparation from the electric organ of Torpedo californica. The arrangement: species or system Tetronarce californica. The essentials: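 Run without ATP and without acetylcholine. Each drug concentration tested in duplicate, with variation below 5%. Other assay details follow an earlier published protocol.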
As to `O=C(c1cccc(I)c1)N1CC[C@@H](O)[C@H](N2CCC(c3ccccc3)CC2)C1`, the IC50 is 39 nM.

As to `O=C(c1ccc(I)cc1)N1CC[C@@H](O)[C@H](N2CCC(c3ccccc3)CC2)C1`, the concentration for half-maximal inhibition (IC50) amounted to 22 nM.

`O=C(c1ccccc1)N1CC[C@@H](N2CCC(c3ccccc3)CC2)[C@H](O)C1` showed a half-inhibitory concentration (IC50) of 1900 nM.

The compound `Cc1ccc(CN2CC[C@@H](O)[C@H](N3CCC(c4ccccc4)CC3)C2)cc1` displayed an IC50 of 24 nM.

For `O[C@@H]1CCN(Cc2cccc(I)c2)C[C@H]1N1CCC(c2ccccc2)CC1`, the IC50 was found to be 26 nM.

As for `O[C@@H]1CCN(Cc2ccccc2Br)C[C@H]1N1CCC(c2ccccc2)CC1`, the IC50 came out at 22 nM.

`O[C@@H]1CN(Cc2ccc(Br)cc2)CC[C@H]1N1CCC(c2ccccc2)CC1` registered an IC50 of 310 nM.

Compound `O=C(c1ccccc1)N1CC[C@@H](O)[C@H](N2CCC(c3ccccc3)CC2)C1` returned an IC50 of 34 nM.

Regarding `O[C@@H]1CCN(Cc2cccc(Br)c2)C[C@H]1N1CCC(c2ccccc2)CC1`, the IC50 is 21 nM.

`O[C@@H]1CN(Cc2ccccc2)CC[C@H]1N1CCC(c2ccccc2)CC1`: the IC50 is 83 nM.

On to `O[C@@H]1CCN(Cc2ccccc2)C[C@H]1N1CCC(c2ccccc2)CC1`, for which the IC50 worked out at 30 nM.

Turning to `O[C@@H]1CNCC[C@H]1N1CCC(c2ccccc2)CC1`, the IC50 is 5000 nM.

With `O=C(c1ccccc1I)N1CC[C@@H](O)[C@H](N2CCC(c3ccccc3)CC2)C1`, the 50% inhibitory concentration (IC50) was found to be 250 nM.

`O[C@@H]1CCN(Cc2cccc(F)c2)C[C@H]1N1CCC(c2ccccc2)CC1` gave an IC50 of 31 nM.

In turn, `O[C@@H]1CCN(Cc2ccc(Br)cc2)C[C@H]1N1CCC(c2ccccc2)CC1` showed a 50% inhibitory concentration (IC50) of 25 nM.

Regarding `Cc1cccc(CN2CC[C@@H](O)[C@H](N3CCC(c4ccccc4)CC3)C2)c1`, the IC50 turned out to be 22 nM.

Compound `O=[N+]([O-])c1ccc(N2CC[C@@H](O)[C@H](N3CCC(c4ccccc4)CC3)C2)cc1` yielded an IC50 of 290 nM.

Regarding `O[C@@H]1CCN(Cc2ccc(F)cc2)C[C@H]1N1CCC(c2ccccc2)CC1`, the 50% inhibitory concentration (IC50) was 14 nM.

`Cc1ccccc1CN1CC[C@@H](O)[C@H](N2CCC(c3ccccc3)CC2)C1` gave a 50% inhibitory concentration (IC50) of 25 nM.

With `O[C@@H]1CN(Cc2ccccc2Br)CC[C@H]1N1CCC(c2ccccc2)CC1`, the IC50 amounted to 55 nM.

With `O[C@@H]1CCNC[C@H]1N1CCC(c2ccccc2)CC1`, the 50% inhibitory concentration (IC50) stood at 2900 nM.

As to `O[C@@H]1CCN(Cc2ccccc2F)C[C@H]1N1CCC(c2ccccc2)CC1`, the 50% inhibitory concentration (IC50) is 42 nM.

In general, IC50 refers to the concentration at which inhibition is half-maximal.
